Format in all cases: functional
Assay [1] relates to Streptococcus pneumoniae. Put plainly: Antimicrobial activity against Streptococcus pneumoniae R6 transformed with DNA containing spr0813 C1744T mutant gene selected after drug exposure by agar dilution method. The essentials: (§1)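 Agar dilution MIC against the strain. Vancoresmycin was tested at 0.3 to 0.8 μg/ml in 0.05 μg/ml steps, diluted from a 0.5 mg/ml methanol stock kept at −20°C. Bacitracin was tested at 0.5 to 6 μg/ml in 0.2 μg/ml steps. Pneumococci are routinely grown at 37°C. MIC is the mean of three independent experiments.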
Background: In agar dilution, organisms are placed on agar that contains the substance at set levels.

The test system of assay [2] is Streptococcus pneumoniae. Description: Antimicrobial activity against copY and cyl deficient Streptococcus pneumoniae VarA mutant by agar dilution method.
Assay [3] has as its system Streptococcus pneumoniae. Put plainly: Antimicrobial activity against copY and cyl deficient Streptococcus pneumoniae VarE mutant by agar dilution method.
Assay [4] relates to Streptococcus pneumoniae. Description: Antimicrobial activity against Streptococcus pneumoniae R6 transformed with DNA containing spr0813 C1744T mutant gene selected after vancoresmycin exposure by agar dilution method. In outline: as §1
In assay [5] the test system is Streptococcus pneumoniae. Description: Antimicrobial activity against Streptococcus pneumoniae R6 transformed with DNA containing spr0813 C1744T::aphIII mutant gene selected after kanamycin exposure by agar dilution method. The essentials:
as §1

In assay [6] the test system is Streptococcus pneumoniae. Description: Antimicrobial activity against kanamycin-resistant and spr0811-spr0813::aphIII deficient Streptococcus pneumoniae R6 by agar dilution method. In outline: as §1
The subject of assay [7] is Streptococcus pneumoniae. Put plainly: Antimicrobial activity against Streptococcus pneumoniae R6 by agar dilution method. The essentials:
as §1

The subject of assay [8] is Streptococcus pneumoniae. Description: Antimicrobial activity against copY and cyl deficient Streptococcus pneumoniae VarF mutant by agar dilution method.
Assay [9] has as its system Streptococcus pneumoniae. Description: Antimicrobial activity against Streptococcus pneumoniae VarG transformed with spr0813 C1744T mutant gene by agar dilution method. The essentials: as §1
In assay [10] the test system is Streptococcus pneumoniae. Put plainly: Antimicrobial activity against kanamycin-resistant and spr0811-spr0813::aphIII deficient Streptococcus pneumoniae VarG by agar dilution method. In outline:
as §1

The values below come from ChEMBL document CHEMBL1649428, “An ABC transporter of Streptococcus pneumoniae involved in susceptibility to vancoresmycin and bacitracin” (2009).

Values after ≈ are worked out from the molar mass of the structure shown. Bridge positions count the residues as written; N and C are the ends. Square brackets hold non-standard residues; d marks the D form. Peptide text beside a SMILES is read from it. * marks the point of attachment. Ileψ(thiazoline)Cys = CC[C@H](C)[C@H](N)C1=N[C@H](C(=O)*)CS1; dOrn = NCCC[C@@H](N)C(=O)O

For orientation: MIC means the lowest concentration found to suppress growth. Higher therefore signals weaker potency. `CC[C@H](C)[C@H](N)C1=N[C@H](C(=O)N[C@@H](CC(C)C)C(=O)N[C@H](CCC(=O)O)C(=O)N[C@H](C(=O)N[C@H]2CCCCNC(=O)[C@H](CC(N)=O)NC(=O)[C@@H](CC(=O)O)NC(=O)[C@H](Cc3cnc[nH]3)NC(=O)[C@@H](Cc3ccccc3)NC(=O)[C@H]([C@@H](C)CC)NC(=O)[C@@H](CCCN)NC2=O)[C@@H](C)CC)CS1` [BACITRACIN] ({Ileψ(thiazoline)Cys}-L[dE]IK[dOrn]I[dF]H[dD]N; lactam 4-C): the MIC amounted to 1 µg/mL (≈ 0.703 µM) in [1]; 5.2 µg/mL (≈ 3.65 µM) in assay [2]; 5.2 µg/mL (≈ 3.65 µM) in assay [3]; 1 µg/mL (≈ 0.703 µM) in [4]; 1 µg/mL (≈ 0.703 µM) in assay [5]; 1 µg/mL (≈ 0.703 µM) in assay [6]. In addition, the MIC in assay [7] is 4.8 µg/mL (≈ 3.37 µM); in assay [8] it was 5.2 µg/mL (≈ 3.65 µM); in [9], 1 µg/mL (≈ 0.703 µM); in assay [10] it was 1 µg/mL (≈ 0.703 µM).

For the compound `C/C(=C\CC(O)CC(O)CCC(C)C(O)C(C)C(O)CCCC(O)C(C)C(O)/C(C)=C/C(C)C(=O)/C(C)=C/C(O)C(O)CC(O)CC(OC1OC(C)C(O)C(N)C1O)C(C)CCC(O)CC(O)CCC(C)C(O)C(C)C(O)C(C)C)C(=O)C1=C(O)/C(=C/C(C)C)N(C)C1=O` (centres undefined) [VANCORESMYCIN], the MIC came to 0.5 µg/mL (≈ 0.372 µM) in assay [1]; 0.7 µg/mL (≈ 0.521 µM) in assay [2]; 0.7 µg/mL (≈ 0.521 µM) in assay [3]; 0.5 µg/mL (≈ 0.372 µM) in assay [5]; 0.4 µg/mL (≈ 0.298 µM) in assay [6]; 0.4 µg/mL (≈ 0.298 µM) in [7]. Besides, the values for the MIC in assay [8], in assay [9] and in assay [10] were 0.65 µg/mL (≈ 0.484 µM), 0.5 µg/mL (≈ 0.372 µM) and 0.4 µg/mL (≈ 0.298 µM), respectively.
